As a reminder, the IC50 is the concentration that gives 50% inhibition.

IC50 data for 22 compounds are collected here from ChEMBL document CHEMBL1149360, “Synthesis of 2-amino-4-(7-azaindol-3-yl)pyrimidines as cyclin dependent kinase 1 (CDK1) inhibitors” (Bioorg Med Chem Lett, 2006).

Assay [1] deals with HeLa. The experiment in a line: Antiproliferative activity against human HeLa cell line assessed as incorporation [14C]thymidine. It counts as functional, cell-based. The gist of the method:
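HeLa cervical carcinoma cells. Proliferation was read as ¹⁴C-thymidine incorporation into cellular DNA, and the IC₅₀ for inhibition of proliferation was derived from that.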

For assay [2], the target named is Cyclin-dependent kinase 1/cyclin B (Homo sapiens, UniProt P06493). As to the kind of experiment: Inhibition of CDK1/cyclinB by Flashplate assay. It is filed as protein-complex assay. The essentials: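 CDK1 complexed with cyclin B phosphorylated a biotinylated histone-H1 peptide substrate using ³³P-γ-ATP. The substrate was immobilized in a Flashplate format, and inhibition was read as reduced ³³P incorporation into the substrate.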

For `Oc1ccccc1Nc1nccc(-c2c[nH]c3ncccc23)n1`, the IC50 in assay [1] is 955 nM.

The compound `Cc1ccccc1Nc1nccc(-c2c[nH]c3ncccc23)n1` showed an IC50 in assay [2] of 3 nM.

Consider `Cc1cc(CCN2CCCCC2)ccc1Nc1nccc(-c2c[nH]c3ncccc23)n1`, for which the IC50 was 3 nM in assay [1] and 1 nM in assay [2].

For `FC(F)(F)c1ccccc1Nc1nccc(-c2c[nH]c3ncccc23)n1`, the IC50 in assay [1] was 392 nM.

Consider `c1ccc(Nc2nccc(-c3c[nH]c4ncccc34)n2)cc1`, for which the IC50 in assay [1] worked out at 382 nM.

`c1cnc2[nH]cc(-c3ccnc(NC4CCCCC4)n3)c2c1`: the IC50 in assay [1] stood at 31 nM.

As to `CS(=O)(=O)n1cc(-c2ccnc(NC3CCCCC3)n2)c2cccnc21`, the IC50 in assay [1] is 393 nM.

For the compound `Cc1cc(CCO)ccc1Nc1nccc(-c2c[nH]c3ncccc23)n1`, the IC50 in assay [1] came out at 11 nM; in assay [2], 0.6 nM.

With `Brc1ccccc1Nc1nccc(-c2c[nH]c3ncccc23)n1`, the IC50 was found to be 95 nM in assay [1] and 13 nM in assay [2].

`Cc1[nH]c2ncccc2c1-c1ccnc(N[C@H]2CC[C@H](N)CC2)n1`: the IC50 in assay [1] was found to be 130 nM; in assay [2] it was 280 nM.

Turning to `COc1ccccc1Nc1nccc(-c2c[nH]c3ncccc23)n1`, the IC50 in assay [1] came to 350 nM.

Consider `CN(C)CCn1cc(-c2ccnc(NC3CCCCC3)n2)c2cccnc21`, for which the IC50 in assay [1] was found to be 8900 nM.

Turning to `Clc1ccccc1Nc1nccc(-c2c[nH]c3ncccc23)n1`, the figures for the IC50 in assay [1] and in assay [2] were 140 nM and 9 nM, respectively.

Turning to `CCc1ccccc1Nc1nccc(-c2c[nH]c3ncccc23)n1`, the IC50 in assay [1] is 292 nM.

In the case of `Cc1cc(CCN2CCOCC2)ccc1Nc1nccc(-c2c[nH]c3ncccc23)n1`, the IC50 in assay [1] is 3 nM; in assay [2], 1.9 nM.

As for `CC(=O)n1cc(-c2ccnc(NC3CCCCC3)n2)c2cccnc21`, the IC50 in assay [1] was determined as 23 nM.

In the case of `Cc1cc(CCN2CCCC2)ccc1Nc1nccc(-c2c[nH]c3ncccc23)n1`, the IC50 in assay [1] was 3 nM; in assay [2], 0.6 nM.

As to `Fc1ccccc1Nc1nccc(-c2c[nH]c3ncccc23)n1`, the IC50 in assay [1] was 92 nM.

As to `Cc1ccc(Nc2nccc(-c3c[nH]c4ncccc34)n2)cc1`, the IC50 in assay [1] amounted to 220 nM.

Turning to `N[C@H]1CC[C@H](Nc2nccc(-c3c[nH]c4ncccc34)n2)CC1`, the IC50 was found to be 1 nM in assay [1] and 2 nM in assay [2].

Regarding `c1cnc2[nH]cc(-c3ccnc(NCC4CCCCC4)n3)c2c1`, in assay [1], the IC50 came out at 368 nM.

For `Cn1cc(-c2ccnc(NC3CCCCC3)n2)c2cccnc21`, the figures for the IC50 in assay [1] and in assay [2] were 52100 nM and over 10000 nM, respectively.
